Data on 4 compounds can be found in ChEMBL document CHEMBL2086248, “Synthesis of some novel 1-(2-naphthyl)-2-(imidazol-1-yl)ethanone oxime ester derivatives and evaluation of their anticonvulsant activity” (Eur J Med Chem, 2012).

SMILES strings stand for the structures. Activity calls are given as the source filed them.

In series [1] the test system is Mus musculus. As to the kind of experiment: Anticonvulsant activity in mouse assessed as protection against subcutaneous pentylenetetrazole-induced seizures at 100 mg/kg, ip after 4 hrs. The class given is functional, organism-based. Also noted: dose 100 mg/kg. A digest of the protocol: (§1)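 Swiss albino mice (20-24 g) were dosed ip with a suspension in 30% aqueous PEG 400 and challenged 0.5 h or 4 h later. Protection meant no threshold seizure (clonic spasms lasting at least 5 s). Scored as number protected/number tested, one mouse per dose and time.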

Series [2] has as its system Mus musculus. As to the kind of experiment: Anticonvulsant activity in mouse assessed as protection against maximal electroshock-induced seizures at 30 mg/kg, ip after 0.5 hrs. Type of series: functional, organism-based. Details: dose 30 mg/kg. A digest of the protocol: (§2)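 Swiss albino mice (20-24 g) received an ip suspension in 30% aqueous PEG 400 and were tested 0.5 h and 4 h after dosing. Shock was delivered through corneal electrodes from a constant current unit, with 0.9% saline dropped into the eyes first. Protection meant abolition of the hind limb tonic extension. Scored as number protected/number tested, one mouse per dose and time.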
(In general: Protection in the maximal electroshock model is a classic sign of anticonvulsant action.)

In series [3] the test system is Mus musculus. As to the kind of experiment: Anticonvulsant activity in mouse assessed as protection against maximal electroshock-induced seizures at 300 mg/kg, ip after 0.5 hrs. Details: dose 300 mg/kg. Type of series: functional, organism-based. In short, it runs like this:
as §2

In series [4] the test system is Mus musculus. As to the kind of experiment: Anticonvulsant activity in mouse assessed as protection against maximal electroshock-induced seizures at 30 mg/kg, ip after 4 hrs. The class given is functional, organism-based. Details: dose 30 mg/kg. A digest of the protocol: as §2
In series [5] the test system is Mus musculus. As to the kind of experiment: Anticonvulsant activity in mouse assessed as protection against maximal electroshock-induced seizures at 100 mg/kg, ip after 4 hrs. Details: dose 100 mg/kg. Type of series: functional, organism-based. In short, it runs like this: as §2
The subject of series [6] is Mus musculus. As to the kind of experiment: Neurotoxicity in mouse assessed as mortality at 300 mg/kg, ip after 4 hrs by rotarod test. Type of series: toxicity, organism-based. Also noted: dose 300 mg/kg, route intraperitoneal. Particulars: in vivo.
In series [7] the test system is Mus musculus. As to the kind of experiment: Anticonvulsant activity in mouse assessed as protection against subcutaneous pentylenetetrazole-induced seizures at 30 mg/kg, ip after 0.5 hrs. The class given is functional, organism-based. Details: dose 30 mg/kg. In short, it runs like this:
as §1

The test system of series [8] is Mus musculus. As to the kind of experiment: Neurotoxicity in mouse assessed as motor impairment at 100 mg/kg, ip after 0.5 hrs by rotarod test. Also noted: dose 100 mg/kg, route intraperitoneal. The following applies: in vivo. The class given is toxicity, organism-based. A digest of the protocol:
(§3)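 Swiss albino mice (20-24 g) were dosed ip with a suspension in 30% aqueous PEG 400 and tested 0.5 h or 4 h later. They were placed on a knurled wooden rod 1 inch in diameter, rotating at 6 rpm. Toxicity meant failure to stay on the rod for at least 1 min in each of three trials. Scored as number toxic/number tested (4 mice at 0.5 h, 2 at 4 h).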

The test system of series [9] is Mus musculus. As to the kind of experiment: Neurotoxicity in mouse assessed as mortality at 300 mg/kg, ip after 0.5 hrs by rotarod test. Type of series: toxicity, organism-based. Details: dose 300 mg/kg, route intraperitoneal. The following applies: in vivo. (In the rotarod test animals must keep their balance on a rotating rod.)
Series [10] has as its system Mus musculus. As to the kind of experiment: Anticonvulsant activity in mouse assessed as protection against maximal electroshock-induced seizures at 100 mg/kg, ip after 0.5 hrs. The class given is functional, organism-based. Details: dose 100 mg/kg. A digest of the protocol: as §2
The subject of series [11] is Mus musculus. As to the kind of experiment: Neurotoxicity in mouse assessed as motor impairment at 30 mg/kg, ip after 4 hrs by rotarod test. Type of series: toxicity, organism-based. Also noted: dose 30 mg/kg, route intraperitoneal. Particulars: in vivo. In short, it runs like this: as §3
Series [12] concerns Mus musculus. As to the kind of experiment: Anticonvulsant activity in mouse assessed as protection against subcutaneous pentylenetetrazole-induced seizures at 100 mg/kg, ip after 0.5 hrs. The class given is functional, organism-based. Details: dose 100 mg/kg. A digest of the protocol:
as §1

Series [13] relates to Mus musculus. As to the kind of experiment: Neurotoxicity in mouse assessed as motor impairment at 100 mg/kg, ip after 4 hrs by rotarod test. Type of series: toxicity, organism-based. Also noted: dose 100 mg/kg, route intraperitoneal. Particulars: in vivo. In short, it runs like this:
as §3

Series [14] relates to Mus musculus. As to the kind of experiment: Anticonvulsant activity in mouse assessed as protection against maximal electroshock-induced seizures at 300 mg/kg, ip after 4 hrs. Type of series: functional, organism-based. Details: dose 300 mg/kg. In short, it runs like this:
as §2

For series [15], the system named is Mus musculus. As to the kind of experiment: Neurotoxicity in mouse assessed as motor impairment at 30 mg/kg, ip after 0.5 hrs by rotarod test. Details: dose 30 mg/kg, route intraperitoneal. Particulars: in vivo. Type of series: toxicity, organism-based. In short, it runs like this:
as §3

For series [16], the system named is Mus musculus. As to the kind of experiment: Anticonvulsant activity in mouse assessed as protection against subcutaneous pentylenetetrazole-induced seizures at 300 mg/kg, ip after 0.5 hrs. Type of series: functional, organism-based. Details: dose 300 mg/kg. A digest of the protocol: as §1
The test system of series [17] is Mus musculus. As to the kind of experiment: Anticonvulsant activity in mouse assessed as protection against subcutaneous pentylenetetrazole-induced seizures at 30 mg/kg, ip after 4 hrs. Type of series: functional, organism-based. Also noted: dose 30 mg/kg. In short, it runs like this:
as §1

The test system of series [18] is Mus musculus. As to the kind of experiment: Neurotoxicity in mouse assessed as motor impairment at 300 mg/kg, ip after 0.5 hrs by rotarod test. The class given is toxicity, organism-based. Also noted: dose 300 mg/kg, route intraperitoneal. The following applies: in vivo. In short, it runs like this:
as §3

In series [19] the test system is Mus musculus. As to the kind of experiment: Anticonvulsant activity in mouse assessed as protection against subcutaneous pentylenetetrazole-induced seizures at 300 mg/kg, ip after 4 hrs. Type of series: functional, organism-based. Details: dose 300 mg/kg. A digest of the protocol:
as §1

Series [20] deals with Mus musculus. As to the kind of experiment: Neurotoxicity in mouse assessed as motor impairment at 300 mg/kg, ip after 4 hrs by rotarod test. Particulars: in vivo. Details: dose 300 mg/kg, route intraperitoneal. Type of series: toxicity, organism-based. In short, it runs like this: as §3

Regarding `O=C(CCC(=O)c1ccccc1)O/N=C(\Cn1ccnc1)c1ccc2ccccc2c1`, the result in the series on Mus musculus [1], with Mus musculus [3], in the series with Mus musculus [7], in the series on Mus musculus [12], in the series on Mus musculus [14] and in the series with Mus musculus [16] was inactive. For the same compound, the result in the series on Mus musculus [17] was inactive. Also, the result with Mus musculus [2], in the series on Mus musculus [4], with Mus musculus [5] and in the series on Mus musculus [10] was Active. Also, the Activity entry in the series with Mus musculus [6] is on record as “Toxic”; in the series on Mus musculus [8] it was “Non-toxic”; with Mus musculus [9], “Toxic”; with Mus musculus [11], “Non-toxic”; in the series with Mus musculus [13], “Non-toxic”; in the series on Mus musculus [15] it was “Non-toxic”.

With `O=C(O/N=C(\Cn1ccnc1)c1ccc2ccccc2c1)c1cccc(Br)c1`, the result with Mus musculus [1], with Mus musculus [2], in the series with Mus musculus [4], with Mus musculus [19], in the series on Mus musculus [5] and with Mus musculus [7] was inactive. For the same compound, the outcome in the series on Mus musculus [12], in the series on Mus musculus [14], with Mus musculus [16] and in the series on Mus musculus [17] was inactive. Besides, the outcome in the series with Mus musculus [3] and in the series on Mus musculus [10] was Active. Further, the Activity result in the series on Mus musculus [18], in the series with Mus musculus [8], in the series with Mus musculus [20], in the series with Mus musculus [11], with Mus musculus [13] and in the series with Mus musculus [15] was “Non-toxic” each time.

In the case of `O=C(O/N=C(\Cn1ccnc1)c1ccc2ccccc2c1)c1ccccc1Cl`, the outcome with Mus musculus [1], in the series with Mus musculus [2], in the series with Mus musculus [4], in the series with Mus musculus [19], in the series with Mus musculus [5] and with Mus musculus [7] was inactive. Moreover, the result in the series with Mus musculus [12], in the series on Mus musculus [14], with Mus musculus [16] and in the series with Mus musculus [17] was inactive. The result with Mus musculus [3] and in the series with Mus musculus [10] was Active. Also, the Activity entry with Mus musculus [18], in the series with Mus musculus [8], in the series with Mus musculus [20], in the series with Mus musculus [11], in the series on Mus musculus [13] and with Mus musculus [15] was “Non-toxic” each time.

As for `O=C(O/N=C(\Cn1ccnc1)c1ccc2ccccc2c1)c1cccc(Cl)c1`, the result in the series on Mus musculus [1], with Mus musculus [2], with Mus musculus [4], in the series with Mus musculus [19], in the series on Mus musculus [7] and in the series on Mus musculus [12] was inactive. Moreover, the result in the series on Mus musculus [16] and with Mus musculus [17] was inactive. Also, the result with Mus musculus [3], in the series with Mus musculus [5], in the series on Mus musculus [10] and with Mus musculus [14] was Active. In addition, the Activity entry in the series with Mus musculus [18], in the series with Mus musculus [8], in the series with Mus musculus [20], in the series with Mus musculus [11], in the series on Mus musculus [13] and in the series on Mus musculus [15] was “Non-toxic” throughout.
